# Key:
# [1] = Solubility in water at pH 7.4
# [2] = biological target: Adenosine kinase (Homo sapiens, UniProt P55263); assay: Inhibitory activity against recombinant human adenosine kinase
# [3] = tested on: Rattus norvegicus; assay: Inhibition of the licking and biting response at 20 mg/kg, po in rat by formalin paw antinociceptive assay; assay type: functional; details: Sprague-Dawley
# Summary of the method: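 Screening: fasted male SD rats (105–115 g), three per compound, 20 mg/kg po in 0.1% MC 15 min before 2% formalin (50 μL s.c., right hindpaw). Licking/biting scored 5 s per 30 s; percent inhibition reported for 2nd phase (15–30 min); positive control 5 mg/kg po each run.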
# Adenosine kinase, sequence (P55263 whole entry): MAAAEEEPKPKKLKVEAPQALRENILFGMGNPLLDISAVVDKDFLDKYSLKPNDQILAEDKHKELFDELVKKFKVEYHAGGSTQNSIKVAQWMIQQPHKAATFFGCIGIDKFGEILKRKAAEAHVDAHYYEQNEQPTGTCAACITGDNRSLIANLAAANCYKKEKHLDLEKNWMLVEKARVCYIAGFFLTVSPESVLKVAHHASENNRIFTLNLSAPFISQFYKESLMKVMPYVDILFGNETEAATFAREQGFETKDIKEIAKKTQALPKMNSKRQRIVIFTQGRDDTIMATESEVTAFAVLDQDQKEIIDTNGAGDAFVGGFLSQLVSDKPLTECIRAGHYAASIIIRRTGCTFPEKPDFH
SMILES,solubility [1] [µg/mL],IC50 [2] [nM],inhibition in vivo at 20 mg/kg [3] [%]
O=C(CNc1[nH]cnc2ncc(-c3ccccc3)c1-2)NC1CC1,,> 10000,
O=C(CNc1ncnc2c1c(-c1ccccc1)nn2[C@@H]1O[C@H](CO)[C@@H](O)[C@H]1O)Nc1ccccc1,7,0.9,-10
C[C@H]1O[C@@H](n2cc(-c3ccccc3)c3c(Nc4ccccc4)ncnc32)[C@H](O)[C@@H]1O,< 0.05,,
O=C(CNc1ncnc2c1c(-c1ccccc1)cn2COCCO)NC1CC1,270,1700,
O=C(CNc1ncnc2c1c(-c1ccccc1)cn2[C@@H]1O[C@H](CO)[C@@H](O)[C@H]1O)NC1CC1,76,3,21
C[C@H]1O[C@@H](n2cc(I)c3c(NCC(=O)NC4CC4)ncnc32)[C@H](O)[C@@H]1O,5,880,
C[C@@H](Nc1ncnc2c1c(-c1ccccc1)cn2[C@@H]1O[C@H](C)[C@@H](O)[C@H]1O)C(=O)NC1CC1,,2500,
O=C(CNc1ncnc2c1c(-c1ccccc1)nn2[C@@H]1O[C@H](CO)[C@@H](O)[C@H]1O)NC1CC1,370,10,6
CCCOC(=O)Nc1ncnc2c1c(-c1ccccc1)cn2[C@@H]1O[C@H](C)[C@@H](O)[C@H]1O,,4,
C[C@H]1O[C@@H](n2cc(-c3ccccc3)c3c(NCC4CC4)ncnc32)[C@H](O)[C@@H]1O,0.1,45,
C[C@H]1O[C@@H](n2cc(-c3ccccc3)c3c(NC(=O)C(=O)NC4CC4)ncnc32)[C@H](O)[C@@H]1O,17,1.3,17
C[C@H]1O[C@@H](n2cc(-c3ccccc3)c3c(NCC(=O)Nc4ccccc4)ncnc32)[C@H](O)[C@@H]1O,< 0.05,0.5,62
C[C@H](Nc1ncnc2c1c(-c1ccccc1)cn2[C@@H]1O[C@H](C)[C@@H](O)[C@H]1O)C(=O)NC1CC1,480,530,
C[C@H]1O[C@@H](n2cc(-c3ccccc3)c3c(NC4CC4)ncnc32)[C@H](O)[C@@H]1O,36,380,
C[C@H]1O[C@@H](n2cc(-c3ccccc3)c3c(NCC(=O)Nc4ccc(Cl)cc4)ncnc32)[C@H](O)[C@@H]1O,< 0.05,0.2,62
O=C(CNc1ncnc2c1c(-c1ccccc1)cn2[C@@H]1OC[C@@H](O)[C@H]1O)Nc1ccccc1,,0.6,37
C[C@H]1O[C@@H](n2nc(-c3ccccc3)c3c(NCC(=O)NC4CC4)ncnc32)[C@H](O)[C@@H]1O,620,6,7
O=C(CNc1ncnc2c1c(-c1ccccc1)cn2[C@@H]1OC[C@@H](O)[C@H]1O)NC1CC1,280,20,17
C[C@H]1O[C@@H](n2cc(-c3ccccc3)c3c(NC/C(S)=N\C4CC4)ncnc32)[C@H](O)[C@@H]1O,8,0.5,22
C[C@H]1O[C@@H](n2cc(-c3ccccc3)c3c(Nc4ccc(F)cc4)ncnc32)[C@H](O)[C@@H]1O,< 0.05,,
O=C(CNc1ncnc2c1c(-c1ccccc1)cn2COCCO)Nc1ccc(Cl)cc1,< 0.05,60,31

# Continued, in another order:
solubility [1] [µg/mL],IC50 [2] [nM],SMILES,inhibition in vivo at 20 mg/kg [3] [%]
32,27,CNC(=O)Nc1ncnc2c1c(-c1ccccc1)cn2[C@@H]1O[C@H](C)[C@@H](O)[C@H]1O,
140,40,CCNC(=O)CNc1ncnc2c1c(-c1ccccc1)cn2[C@@H]1O[C@H](C)[C@@H](O)[C@H]1O,52
750,2,C[C@H]1O[C@@H](n2cc(-c3ccccc3)c3c(NCC(N)=O)ncnc32)[C@H](O)[C@@H]1O,
535,5,CCONC(=O)CNc1ncnc2c1c(-c1ccccc1)cn2[C@@H]1O[C@H](C)[C@@H](O)[C@H]1O,0
> 1000,210,CCN(CC)CCNC(=O)CNc1ncnc2c1c(-c1ccccc1)cn2[C@@H]1O[C@H](C)[C@@H](O)[C@H]1O,11
,2500,C[C@H]1O[C@@H](n2cc(-c3ccccc3)c3c(NCCC(N)=O)ncnc32)[C@H](O)[C@@H]1O,
3,140,CC(C)CNc1ncnc2c1c(-c1ccccc1)cn2[C@@H]1O[C@H](C)[C@@H](O)[C@H]1O,
650,16,C[C@H]1O[C@@H](n2cc(-c3ccccc3)c3c(NCC(=O)NCCCO)ncnc32)[C@H](O)[C@@H]1O,4
,2,COCCCNC(=O)CNc1ncnc2c1c(-c1ccccc1)cn2[C@@H]1O[C@H](C)[C@@H](O)[C@H]1O,24
> 1000,145,C[C@H]1O[C@@H](n2cc(-c3ccccc3)c3c(NCC(=O)NCCCN(C)C)ncnc32)[C@H](O)[C@@H]1O,22
240,0.8,CNC(=O)CNc1ncnc2c1c(-c1ccccc1)cn2[C@@H]1O[C@H](C)[C@@H](O)[C@H]1O,35
7,4,CC(C)CNC(=O)CNc1ncnc2c1c(-c1ccccc1)cn2[C@@H]1O[C@H](C)[C@@H](O)[C@H]1O,16
38,7,CCCNC(=O)CNc1ncnc2c1c(-c1ccccc1)cn2[C@@H]1O[C@H](C)[C@@H](O)[C@H]1O,41
> 1000,300,C[C@H]1O[C@@H](n2cc(-c3ccccc3)c3c(NCC(=O)NCCN(C)C)ncnc32)[C@H](O)[C@@H]1O,
12,6,C[C@H]1O[C@@H](n2cc(-c3ccccc3)c3c(NCC(=O)NCC4CC4)ncnc32)[C@H](O)[C@@H]1O,42
26,25,CC(C)NC(=O)CNc1ncnc2c1c(-c1ccccc1)cn2[C@@H]1O[C@H](C)[C@@H](O)[C@H]1O,74
16,100,CCCNc1ncnc2c1c(-c1ccccc1)cn2[C@@H]1O[C@H](C)[C@@H](O)[C@H]1O,
230,38,COCCNC(=O)CNc1ncnc2c1c(-c1ccccc1)cn2[C@@H]1O[C@H](C)[C@@H](O)[C@H]1O,44
105,460,C[C@H]1O[C@@H](n2cc(-c3ccccc3)c3c(NCC(=O)N(C)C4CC4)ncnc32)[C@H](O)[C@@H]1O,
6,1,C[C@H]1O[C@@H](n2cc(-c3ccccc3)c3c(NCC(=O)NC4CCCC4)ncnc32)[C@H](O)[C@@H]1O,16
44,1.3,C[C@H]1O[C@@H](n2cc(-c3ccccc3)c3c(NCC(=O)NC4CCC4)ncnc32)[C@H](O)[C@@H]1O,60

# Reference: ChEMBL document CHEMBL1141192 (J Med Chem, 2005)
